Converted amounts (≈) assume the structure as drawn.
Experiments:
Type in all cases: functional
[1] = test system: Mycobacterium tuberculosis; experiment: Antimicrobial activity against Mycobacterium tuberculosis H37Rv incubated for 48 hrs by microdilution broth method
Moraxella catarrhalis [2] = experiment: Antimicrobial activity against Moraxella catarrhalis clinical isolates incubated for 48 hrs by microdilution broth method
Procedure, shortened: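 Stocks in DMSO were diluted at least 10-fold into Mueller-Hinton broth, then 2-fold serially diluted in MH from 500 to 15.6 μg/ml. Bacteria were added, with DMSO-only dilution controls, and incubated at 37 °C for 48 h. Growth was scored at 24 and 48 h. MIC was the lowest concentration with no growth. Run in quadruplicate.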

Moraxella catarrhalis [3] = experiment: Bactericidal activity against Moraxella catarrhalis clinical isolates incubated for 48 hrs by microdilution broth method and standard plating method
Procedure, shortened: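 Broth microdilution in Mueller-Hinton broth, 2-fold series from 500 to 15.6 μg/ml, with DMSO-only controls, 37 °C for 48 h. Wells showing no growth were plated (10 μL) on MH agar. MBC was the lowest concentration giving no growth on plating. Run in quadruplicate.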

SMILES | MIC [1] | MIC (Moraxella catarrhalis [2]) | MBC (Moraxella catarrhalis [3])
O=C1CC(Sc2ccc(F)cc2F)N1C(=O)Nc1ccccc1F (racemic) | 25 µg/mL (≈ 71 µM) | – | –
COc1ccccc1CNC(=O)N1C(=O)CC1Sc1ccc(F)cc1F (racemic) | ≥ 100 µg/mL | – | –
O=C1CC(Sc2ccc(Cl)cc2Cl)N1 (racemic) | 25 µg/mL (≈ 101 µM) | 6.25 µg/mL (≈ 25.2 µM) | 6.25 µg/mL (≈ 25.2 µM)
C=CCSC1CC(=O)N1 (racemic) | > 200 µg/mL | > 200 µg/mL | –
O=C1CCN1C(=O)NCc1ccccc1 | > 100 µg/mL | > 100 µg/mL | –
COc1ccc(OC)c(SC2CC(=O)N2)c1 (racemic) | 250 µg/mL (≈ 1040 µM) | 100 µg/mL (≈ 418 µM) | > 200 µg/mL
O=C1CC(Sc2ccc(C(F)(F)F)cc2)N1 (racemic) | 12.5 µg/mL (≈ 50.6 µM) | 100 µg/mL (≈ 404 µM) | 100 µg/mL (≈ 404 µM)
COc1ccc(SC2CC(=O)N2)cc1 (racemic) | 100 µg/mL (≈ 478 µM) | 200 µg/mL (≈ 956 µM) | > 200 µg/mL
O=C1CC(Sc2c(F)c(F)c(F)c(F)c2F)N1 (racemic) | > 100 µg/mL | 1.5 µg/mL (≈ 5.57 µM) | 1.5 µg/mL (≈ 5.57 µM)
CC(NC(=O)N1C(=O)CC1Sc1ccccc1)c1cccc2ccccc12 (racemic) | > 100 µg/mL | > 200 µg/mL | > 200 µg/mL
O=C1CC([Se]c2ccccc2)N1C(=O)NCc1ccccc1 (racemic) | 25 µg/mL (≈ 69.6 µM) | 50 µg/mL (≈ 139 µM) | 50 µg/mL (≈ 139 µM)
CCNC(=O)N1C(=O)CC1Sc1ccc(F)cc1F (racemic) | > 100 µg/mL | – | –
O=C1CC(Sc2ccc(F)cc2)N1C(=O)NCC(c1ccccc1)c1ccccc1 (racemic) | > 100 µg/mL | > 200 µg/mL | > 200 µg/mL
O=C1CC(Sc2ccc([N+](=O)[O-])cc2)N1 (racemic) | 25 µg/mL (≈ 111 µM) | 6.25 µg/mL (≈ 27.9 µM) | 12.5 µg/mL (≈ 55.7 µM)
O=C1CC(Sc2c(F)c(F)c(F)c(F)c2F)N1C(=O)NCc1ccccc1 (racemic) | > 100 µg/mL | 3.1 µg/mL (≈ 7.7 µM) | 6.25 µg/mL (≈ 15.5 µM)
COc1ccccc1SC1CC(=O)N1 (racemic) | 250 µg/mL (≈ 1190 µM) | 100 µg/mL (≈ 478 µM) | > 200 µg/mL
O=C1CC(Sc2ccc(F)cc2F)N1C(=O)NCc1ccccc1 (racemic) | 100 µg/mL (≈ 287 µM) | 1.63 µg/mL (≈ 4.68 µM) | 1.63 µg/mL (≈ 4.68 µM)
O=C1CC(Sc2ccc(F)c(Cl)c2)N1 (racemic) | 25 µg/mL (≈ 108 µM) | 12.5 µg/mL (≈ 54 µM) | 25 µg/mL (≈ 108 µM)
O=C1CC(Sc2ccc(F)cc2)N1C(=O)NC(c1ccccc1)c1ccccc1 (racemic) | > 100 µg/mL | > 200 µg/mL | > 200 µg/mL
O=C1CC(Sc2cccc3ccccc23)N1C(=O)NCc1ccccc1 (racemic) | > 100 µg/mL | 200 µg/mL (≈ 552 µM) | > 200 µg/mL

SMILES | MIC [1] | MIC (Moraxella catarrhalis [2]) | MBC (Moraxella catarrhalis [3])
O=C1CC(Oc2ccc([N+](=O)[O-])cc2)N1 (racemic) | 25 µg/mL (≈ 120 µM) | 50 µg/mL (≈ 240 µM) | 50 µg/mL (≈ 240 µM)
O=C1CC(Sc2cccs2)N1C(=O)NCc1ccccc1 (racemic) | 6.25 µg/mL (≈ 19.6 µM) | 50 µg/mL (≈ 157 µM) | 100 µg/mL (≈ 314 µM)
COc1ccc(SC2CC(=O)N2)cc1OC (racemic) | 250 µg/mL (≈ 1040 µM) | 200 µg/mL (≈ 836 µM) | 200 µg/mL (≈ 836 µM)
O=C1CC(Sc2ccccc2C(F)(F)F)N1C(=O)NCc1ccccc1 (racemic) | 125 µg/mL (≈ 329 µM) | 25 µg/mL (≈ 65.7 µM) | 25 µg/mL (≈ 65.7 µM)
COc1cccc(SC2CC(=O)N2C(=O)NCc2ccccc2)c1 (racemic) | 100 µg/mL (≈ 292 µM) | 200 µg/mL (≈ 584 µM) | 200 µg/mL (≈ 584 µM)
O=C1CC(Sc2ccccc2)N1C(=O)NC(c1ccccc1)c1ccccc1 (racemic) | 50 µg/mL (≈ 129 µM) | – | –
O=C1CC(Sc2cccc(C(F)(F)F)c2)N1 (racemic) | 6.25 µg/mL (≈ 25.3 µM) | 200 µg/mL (≈ 809 µM) | –
O=C1CC([Se]c2ccccc2)N1 (racemic) | 25 µg/mL (≈ 111 µM) | 6.25 µg/mL (≈ 27.6 µM) | 6.25 µg/mL (≈ 27.6 µM)
O=C1CC(Sc2ccc(F)cc2)N1 (racemic) | > 100 µg/mL | > 200 µg/mL | –
O=C1CC(Sc2ccc(F)cc2F)N1 (racemic) | 3.13 µg/mL (≈ 14.5 µM) | 1.5 µg/mL (≈ 6.97 µM) | 3.13 µg/mL (≈ 14.5 µM)
COc1ccc(SC2CC(=O)N2C(=O)NCc2ccccc2)cc1OC (racemic) | 250 µg/mL (≈ 671 µM) | 200 µg/mL (≈ 537 µM) | > 200 µg/mL
COc1ccc(OC)c(SC2CC(=O)N2C(=O)NCc2ccccc2)c1 (racemic) | 50 µg/mL (≈ 134 µM) | 100 µg/mL (≈ 268 µM) | 200 µg/mL (≈ 537 µM)
O=C1CC(Sc2ccccc2)N1C(=O)Nc1cccc2ccccc12 (racemic) | 25 µg/mL (≈ 71.8 µM) | – | –
O=C1CC(Sc2ccc(F)cc2F)N1C(=O)NCc1ccccc1F (racemic) | 50 µg/mL (≈ 136 µM) | – | –
CSc1ccc(SC2CC(=O)N2)cc1 (racemic) | > 100 µg/mL | 100 µg/mL (≈ 444 µM) | 100 µg/mL (≈ 444 µM)
O=C1CC(Sc2cccc3ccccc23)N1 (racemic) | > 250 µg/mL | 100 µg/mL (≈ 436 µM) | > 200 µg/mL
O=C1CC(Sc2cccc(F)c2)N1 (racemic) | 100 µg/mL (≈ 507 µM) | > 200 µg/mL | –
O=C1CC(Sc2ccccc2)N1C(=O)NC1c2ccccc2-c2ccccc21 (racemic) | > 100 µg/mL | – | –
O=C1CC(Sc2ccc(F)cc2Cl)N1 (racemic) | 25 µg/mL (≈ 108 µM) | 12.5 µg/mL (≈ 54 µM) | 50 µg/mL (≈ 216 µM)
CSc1ccc(SC2CC(=O)N2C(=O)NCc2ccccc2)cc1 (racemic) | > 100 µg/mL | – | –

SMILES | MIC [1] | MIC (Moraxella catarrhalis [2]) | MBC (Moraxella catarrhalis [3])
COc1ccccc1SC1CC(=O)N1C(=O)NCc1ccccc1 (racemic) | 125 µg/mL (≈ 365 µM) | 200 µg/mL (≈ 584 µM) | 200 µg/mL (≈ 584 µM)
C#CCCCC(=O)N1C(=O)CC1Sc1ccccc1 (racemic) | 45 µg/mL (≈ 165 µM) | 100 µg/mL (≈ 366 µM) | 100 µg/mL (≈ 366 µM)
O=C1CC(Oc2ccc(C(F)(F)F)cc2)N1 (racemic) | 250 µg/mL (≈ 1080 µM) | 200 µg/mL (≈ 865 µM) | 200 µg/mL (≈ 865 µM)
O=C1CC(Sc2ccc(Cl)cc2Cl)N1C(=O)NCc1ccccc1 (racemic) | 25 µg/mL (≈ 65.6 µM) | 3.13 µg/mL (≈ 8.21 µM) | 6.25 µg/mL (≈ 16.4 µM)
COc1ccc(SC2CC(=O)N2C(=O)NCc2ccccc2)cc1 (racemic) | 125 µg/mL (≈ 365 µM) | 200 µg/mL (≈ 584 µM) | 200 µg/mL (≈ 584 µM)
COc1cccc(SC2CC(=O)N2)c1 (racemic) | > 100 µg/mL | 100 µg/mL (≈ 478 µM) | > 200 µg/mL
O=C1CC(Sc2ccccc2C(F)(F)F)N1 (racemic) | ≥ 100 µg/mL | 1.5 µg/mL (≈ 6.07 µM) | 1.5 µg/mL (≈ 6.07 µM)
O=C1CC(Sc2ccccc2F)N1 (racemic) | 25 µg/mL (≈ 127 µM) | 200 µg/mL (≈ 1010 µM) | –
O=C1CC(Sc2cccs2)N1 (racemic) | 6.25 µg/mL (≈ 33.7 µM) | 25 µg/mL (≈ 135 µM) | 100 µg/mL (≈ 540 µM)
O=C1CC(Sc2ccc(F)c(F)c2)N1 (racemic) | 50 µg/mL (≈ 232 µM) | 50 µg/mL (≈ 232 µM) | 50 µg/mL (≈ 232 µM)
O=C1CC(Sc2ccccc2)N1 (racemic) | 25 µg/mL (≈ 139 µM) | > 200 µg/mL | –
O=C1CC(Sc2cc(C(F)(F)F)cc(C(F)(F)F)c2)N1 (racemic) | > 100 µg/mL | 12.5 µg/mL (≈ 39.7 µM) | 100 µg/mL (≈ 317 µM)
O=C1CC(Sc2ccc(F)cc2Cl)N1C(=O)NCc1ccccc1 (racemic) | 25 µg/mL (≈ 68.5 µM) | 12.5 µg/mL (≈ 34.3 µM) | 25 µg/mL (≈ 68.5 µM)
O=C1CC(Sc2ccc(F)cc2Cl)N1C(=O)NC(c1ccccc1)c1ccccc1 (racemic) | 50 µg/mL (≈ 113 µM) | > 200 µg/mL | > 200 µg/mL
O=C1CC(Sc2ccc(F)c(Cl)c2)N1C(=O)NCc1ccccc1 (racemic) | 25 µg/mL (≈ 68.5 µM) | 6.25 µg/mL (≈ 17.1 µM) | 6.25 µg/mL (≈ 17.1 µM)
O=C1CC(Oc2ccc(C(F)(F)F)cc2)N1C(=O)NCc1ccccc1 (racemic) | 125 µg/mL (≈ 343 µM) | 50 µg/mL (≈ 137 µM) | > 200 µg/mL
O=C1CC(Sc2ccc([N+](=O)[O-])cc2)N1C(=O)NCc1ccccc1 (racemic) | 25 µg/mL (≈ 70 µM) | 3.12 µg/mL (≈ 8.74 µM) | 25 µg/mL (≈ 70 µM)
O=C1CC(Oc2ccc([N+](=O)[O-])cc2)N1C(=O)NCc1ccccc1 (racemic) | 250 µg/mL (≈ 732 µM) | 6.25 µg/mL (≈ 18.3 µM) | 6.25 µg/mL (≈ 18.3 µM)

Source: ChEMBL document CHEMBL3392996, “Non-transpeptidase binding arylthioether β-lactams active against Mycobacterium tuberculosis and Moraxella catarrhalis” (2015)
